The nature of data set [1]: folding enthalpy; higher = less favourable; fluorescence melt of hairpins on a sequencing array, two-state fit. The conditions noted are these: sodium 0.088 M. In outline:
(§1)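 Bootstrapped two-state fits yielded melting temperature and folding enthalpy for library hairpins. Cy3 fluorescence, with annealed Cy3 and quencher oligos, was imaged on a sequenced MiSeq flow cell in 50 mM Na-HEPES pH 8.0, 25 mM NaCl in 2.5 °C steps up to 60 °C, and normalised to pre-quench Cy3 and to control constructs. Four replicates were combined by inverse variance, and fitted temperatures were raised by 9.35 °C to match UV melts.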

Data set [2] can be described thus: melting temperature; fluorescence melt of hairpins on a sequencing array, two-state fit, raised by 9.35 °C to match UV melts. The conditions noted are these: sodium 0.088 M. In outline: as §1

In the case of GGCCCCGGAAACGAGGCC ((((.((....)).)))), the folding enthalpy in data set [1] is -38.4 kcal/mol. In addition, in data set [2], the Tm was determined as 57.5 °C.

As to GGCCCGGCGAAAGCCGCC (((..(((....)))))), the folding enthalpy in data set [1] was -7.68 kcal/mol. The Tm in data set [2] amounted to 37 °C.

GGCCCGGGAAACCGAGCC (((.(((....))).))): the folding enthalpy in data set [1] is -46 kcal/mol. In addition, the Tm in data set [2] worked out at 54.2 °C.

On to GGCCCTACGAAAGTAGCC (((..(((....)))))), for which, in data set [1], the folding enthalpy was -15.3 kcal/mol. Further, the Tm in data set [2] amounted to 31 °C.

As for GGCCCTGCGAAAGCAGCC (((..(((....)))))), the folding enthalpy in data set [1] is -8.71 kcal/mol. Moreover, the Tm in data set [2] came out at 36.9 °C.

Consider GGCCCTGGAAACGGGGTC (.(((.(....).))).), for which the folding enthalpy in data set [1] is -30.9 kcal/mol. In data set [2], the Tm was 49 °C.

Take GGCCGACGAAAGTCGCC (((.(((....)))))): the folding enthalpy in data set [1] is -14.4 kcal/mol. Also, the Tm in data set [2] is 60.2 °C.

On to GGCCGAGGAAACTCGGTC (.(((((....))))).), for which the folding enthalpy in data set [1] is -31.4 kcal/mol. Further, the Tm in data set [2] was 64.4 °C.

Take GGCCGCGAAAGCGACGCC ((((((....)))..))): in data set [1], the folding enthalpy was -16.9 kcal/mol. Also, the Tm in data set [2] was determined as 66.4 °C.

As to GGCCGCGAAAGCGTAGCC ((((((....)))..))), in data set [1], the folding enthalpy is -22.5 kcal/mol. Besides, the Tm in data set [2] amounted to 61 °C.

GGCCGGCCGAAAGGCGCC (((..(((....)))))): the folding enthalpy in data set [1] was -15.1 kcal/mol. In addition, the Tm in data set [2] worked out at 57.3 °C.

In the case of GGCCGGGCGAAAGCCGCC (((..(((....)))))), in data set [1], the folding enthalpy was -18.1 kcal/mol. For the same sequence, the Tm in data set [2] turned out to be 57.7 °C.

In the case of GGCCGGGGAAACCTGGCC ((((.((....)).)))), the folding enthalpy in data set [1] is -38.4 kcal/mol. Further, in data set [2], the Tm turned out to be 68 °C.

In the case of GGCCGGGGAAACTCGGCC (((((.(....).))))), the folding enthalpy in data set [1] is -40 kcal/mol. Moreover, the Tm in data set [2] worked out at 68.4 °C.

As to GGCCGGTCGAAAGACGCC (((..(((....)))))), the folding enthalpy in data set [1] is -21.9 kcal/mol. The Tm in data set [2] was determined as 48.4 °C.

On to GGCCGTCGAAAGACAGCC (((.(((....))).))), for which, in data set [1], the folding enthalpy is -35.1 kcal/mol. The Tm in data set [2] was determined as 58.4 °C.

Consider GGCCGTGGAAACACAGCC (((.(((....))).))), for which the folding enthalpy in data set [1] was -36.8 kcal/mol. In addition, in data set [2], the Tm came out at 50.1 °C.

As for GGCCTAGGAAACTAGGTC (.(((((....))))).), in data set [1], the folding enthalpy is -33.7 kcal/mol. Further, the Tm in data set [2] was determined as 51.6 °C.

Consider GGCCTCGAAAGAGATGCC ((((((....)))..))), for which, in data set [1], the folding enthalpy is -24.1 kcal/mol. Further, the Tm in data set [2] was determined as 46.8 °C.

For GGCCTCGAAAGAGCCGCC ((((((....)))..))), the folding enthalpy in data set [1] was -20.3 kcal/mol. The Tm in data set [2] stood at 57.2 °C.

With GGCCTCGAAAGAGGGGCC ((((((....)))..))), in data set [1], the folding enthalpy was -23 kcal/mol. The Tm in data set [2] was 54.9 °C.

Consider GGCCTCGCGAAAGCGGCC (((..(((....)))))), for which the folding enthalpy in data set [1] is -17.5 kcal/mol. Moreover, in data set [2], the Tm came to 59.4 °C.

On to GGCCTCGGAAACAAGGCC (((((.(....).))))), for which the folding enthalpy in data set [1] was -34.5 kcal/mol. The Tm in data set [2] is 51.9 °C.

As for GGCCTCGGAAACGAGGTC (.(((((....))))).), the folding enthalpy in data set [1] is -28.2 kcal/mol. For the same sequence, the Tm in data set [2] stood at 64.7 °C.

Take GGCCTGACGAAAGTCGCC (((..(((....)))))): the folding enthalpy in data set [1] was -16.3 kcal/mol. In addition, the Tm in data set [2] came out at 44 °C.

Take GGCCTGGCGAAAGCCGCC (((..(((....)))))): the folding enthalpy in data set [1] is -15.5 kcal/mol. Further, the Tm in data set [2] turned out to be 48.7 °C.

GGCCTGGGAAACCAGGTC (.(((((....))))).): the folding enthalpy in data set [1] was -33 kcal/mol. Moreover, in data set [2], the Tm was found to be 58.5 °C.

For the sequence GGCCTTGGAAACAAAGCC (((.(((....))).))), in data set [1], the folding enthalpy is -25.8 kcal/mol. For the same sequence, the Tm in data set [2] stood at 38.9 °C.

For GGCCTTGGAAACGAGGTC (.(((.(....).))).), in data set [1], the folding enthalpy was -31.3 kcal/mol. In addition, the Tm in data set [2] is 43.2 °C.

Turning to GGCGAACGAAAGTTGCC (((.(((....)))))), in data set [1], the folding enthalpy was -36.5 kcal/mol. Further, the Tm in data set [2] came out at 56.9 °C.

With GGCGACCCGAAAGGGGCC (((..(((....)))))), the folding enthalpy in data set [1] was -13.1 kcal/mol. Moreover, the Tm in data set [2] was determined as 54.6 °C.

With GGCGACGAAAGTCATGCC ((((((....)))..))), the folding enthalpy in data set [1] is -27.2 kcal/mol. For the same sequence, the Tm in data set [2] worked out at 52.5 °C.

As for GGCGACGAAAGTCGAGCC ((((((....)))..))), the folding enthalpy in data set [1] is -15.9 kcal/mol. For the same sequence, in data set [2], the Tm stood at 55.8 °C.

Turning to GGCGACGAAAGTCGCGCC ((((((....)))..))), the folding enthalpy in data set [1] was -6.6 kcal/mol. Moreover, in data set [2], the Tm is 65.8 °C.

Consider GGCGACGAAAGTCTAGCC ((((((....)))..))), for which, in data set [1], the folding enthalpy was -28.6 kcal/mol. Also, the Tm in data set [2] is 54.5 °C.

As for GGCGACGGAAACATCGCC (((((.(....).))))), the folding enthalpy in data set [1] is -42.6 kcal/mol. For the same sequence, in data set [2], the Tm is 55.4 °C.

Turning to GGCGACGGAAACGTCACC ((.((((....)))).)), in data set [1], the folding enthalpy is -33.5 kcal/mol. Also, the Tm in data set [2] amounted to 54.7 °C.
